Assay results as given in ChEMBL document CHEMBL4715736, “Identification of anticancer agents based on the thieno[2,3-b]pyridine and 1H-pyrazole molecular scaffolds” (2016).

Key:
Type in all cases: functional
BT-549 = assay: Growth inhibition of human BT-549 cells assessed as cell growth at 0.01 uM incubated for 48 hrs by sulforhodamine B assay relative to control; conditions: read-out: Activity
HL-60(TB) [1] = assay: Growth inhibition of human HL-60(TB) cells assessed as cell growth at 0.01 uM incubated for 48 hrs by sulforhodamine B assay relative to control; conditions: read-out: Activity
Summary of the method: (§1)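 Screened by the NCI Developmental Therapeutics Program on its panel of 60 human tumour cell lines. Compounds were first tested at a single 10 µM dose, and compounds active there went to dose-response curves. Growth is expressed relative to untreated control (100%). GI50 (50% of maximal proliferation inhibition) and TGI (total growth inhibition) were derived from the dose-response data.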

HL-60(TB) [2] = assay: Growth inhibition of human HL-60(TB) cells assessed as cell growth at 100 uM incubated for 48 hrs by sulforhodamine B assay relative to control; conditions: read-out: Activity; summary of the method: as §1
HL-60(TB) [3] = assay: Growth inhibition of human HL-60(TB) cells assessed as cell growth at 1 uM incubated for 48 hrs by sulforhodamine B assay relative to control; conditions: read-out: Activity; summary of the method: as §1
HL-60(TB) [4] = assay: Growth inhibition of human HL-60(TB) cells assessed as cell growth at 0.1 uM incubated for 48 hrs by sulforhodamine B assay relative to control; conditions: read-out: Activity; summary of the method: as §1
HL-60(TB) [5] = assay: Growth inhibition of human HL-60(TB) cells incubated for 48 hrs by sulforhodamine B assay; summary of the method: as §1
EKVX [6] = assay: Growth inhibition of human EKVX cells assessed as cell growth at 100 uM incubated for 48 hrs by sulforhodamine B assay relative to control; conditions: read-out: Activity
EKVX [7] = assay: Growth inhibition of human EKVX cells incubated for 48 hrs by sulforhodamine B assay
EKVX [8] = assay: Growth inhibition of human EKVX cells assessed as cell growth at 10 uM incubated for 48 hrs by sulforhodamine B assay relative to control; conditions: read-out: Activity
EKVX [9] = assay: Growth inhibition of human EKVX cells assessed as cell growth at 0.01 uM incubated for 48 hrs by sulforhodamine B assay relative to control; conditions: read-out: Activity
EKVX [10] = assay: Growth inhibition of human EKVX cells assessed as cell growth at 0.1 uM incubated for 48 hrs by sulforhodamine B assay relative to control; conditions: read-out: Activity
EKVX [11] = assay: Growth inhibition of human EKVX cells assessed as cell growth at 1 uM incubated for 48 hrs by sulforhodamine B assay relative to control; conditions: read-out: Activity

Compound | growth at 0.01 µM (BT-549) | growth at 0.01 µM (HL-60(TB) [1]) | growth at 100 µM (HL-60(TB) [2]) | growth at 1 µM (HL-60(TB) [3]) | growth at 0.1 µM (HL-60(TB) [4]) | GI50 (HL-60(TB) [5]) | LC50 (HL-60(TB) [5]) | TGI (HL-60(TB) [5]) | further results
Cc1cc(C)c(NC(=O)c2sc3nc4c(cc3c2N)CN(Cc2ccccc2)CC4)c(C)c1 | 87% |  |  |  |  |  |  |  | 
CCc1ccccc1NC(=O)c1sc2nc3c(cc2c1N)C(=O)CCC3 | 104% | 101% | -5% | 6% | 87% | 0.304 µM | > 100 µM | 42 µM | 
Nc1c(C(=O)Nc2ccccc2)sc2nc3c(cc12)CN(Cc1ccccc1)CC3 | 97% |  |  |  |  |  |  |  | 
CN1CCc2nc3sc(C(N)=O)c(N)c3c(-c3cccs3)c2C1 | 114% | 110% | -19% | 95% | 104% | 2.5 µM | > 100 µM | 6.97 µM | growth at 100 µM (EKVX [6]): 5%; GI50 (EKVX [7]): 3.54 µM; TGI (EKVX [7]): > 100 µM; CC50 (EKVX [7]; read-out: LC50 (the source's name)): > 100 µM; growth at 10 µM (EKVX [8]): 17%; growth at 0.01 µM (EKVX [9]): 100%; growth at 0.1 µM (EKVX [10]): 92%; growth at 1 µM (EKVX [11]): 91%
Cc1cccc(NC(=O)c2sc3nc4c(cc3c2N)C(=O)CCC4)c1 | 87% |  |  |  |  |  |  |  | 
CCc1cccc(C)c1NC(=O)c1sc2nc3c(cc2c1N)C(=O)CCC3 |  | 96% | -52% | 2% | 96% | 0.319 µM | ≥ 100 µM | ≥ 100 µM | 
Cc1ccc(NC(=O)c2sc3nc4c(cc3c2N)C(=O)CCC4)cc1C | 107% | 99% | -33% | 6% | 105% | 0.36 µM | > 100 µM | 1.72 µM | 
COc1cccc(NC(=O)c2sc3nc4c(cc3c2N)CN(Cc2ccccc2)CC4)c1 | 88% |  |  |  |  |  |  |  | 
COc1ccc(S(=O)(=O)n2ccc(-c3ccc4c(c3)CCC(C)(C)O4)n2)cc1 |  |  |  |  |  |  |  |  | growth at 10 µM (EKVX [8]): 51.6%
